Bioassay records as filed in PubChem.
Only some compounds are listed: those with a hit (about 1.8% of all), similar ones and a draw of the others.
CHRM4 PAM: potentiates acetylcholine response at human M4 receptor | P08173 | CHO-K1 hM4/Gqi5, Fluo-8 calcium fluorescence, ACh EC20; 0% = ACh EC20, 100% = maximal ACh | activation, % at 3 µM | 360,000 compounds, 0.4% hits;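 active = activation above its plate's cutoff, the mean activation of sample wells plus 3 SD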
Target sequence (P08173 whole entry, looked up): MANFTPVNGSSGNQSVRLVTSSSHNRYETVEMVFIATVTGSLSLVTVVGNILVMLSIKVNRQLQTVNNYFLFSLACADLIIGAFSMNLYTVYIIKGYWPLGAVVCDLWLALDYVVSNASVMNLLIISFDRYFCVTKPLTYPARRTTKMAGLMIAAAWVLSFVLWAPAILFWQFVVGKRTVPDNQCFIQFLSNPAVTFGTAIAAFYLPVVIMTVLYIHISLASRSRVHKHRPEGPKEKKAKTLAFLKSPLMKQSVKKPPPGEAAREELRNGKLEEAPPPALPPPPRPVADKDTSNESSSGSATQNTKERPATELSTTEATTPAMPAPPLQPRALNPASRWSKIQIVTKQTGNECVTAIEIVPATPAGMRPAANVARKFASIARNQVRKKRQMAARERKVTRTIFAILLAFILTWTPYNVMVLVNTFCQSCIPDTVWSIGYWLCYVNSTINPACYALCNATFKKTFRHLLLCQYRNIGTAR
M4 ag: CHRM4 agonism in calcium assay; P08173; CHO-K1 hM4/Gqi5, Fluo-8 calcium fluorescence; vehicle 0%, full acetylcholine response 100%; activation, % at 3 µM; 360,000 compounds, 0.14% hits; AID 624127;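 active = activation above the run mean over all test wells plus 3 SD, cut at about 32% in these data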;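 also: peak over basal fluorescence ratio per well then scaled between controls; 0% = DMSO wells and 100% = acetylcholine at EC100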
M5 ag: agonists of human muscarinic M5 receptor (CHRM5) | activation, % at 3 µM | CHO-K1 hM5 cells, Fluo-8 calcium fluorescence; 0% DMSO wells, 100% maximal acetylcholine response | P08912 | 360,000 compounds, 0.19% hits;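 active = activation above the run's mean over test compounds plus 3 SD, cut at about 23% in these data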;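 also: signal is peak over basal fluorescence ratio across the kinetic read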
CHRM5 antagonist: CHRM5 antagonism in calcium assay; AID 624040; 360,000 compounds, 0.59% hits; inhibition, % at 3 µM; P08912; CHO-hM5 cells, Fluo-8 calcium fluorescence, ACh EC80;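 active = inhibition above a per-plate cutoff, the mean of that plate's test compounds plus 3 SD, cut at about 27% in these data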;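 also: 0% = acetylcholine EC80 with DMSO and 100% = DMSO without agonist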
CHRM5 PAM: potentiates acetylcholine response at human M5 receptor | CHO-K1 hM5, Fluo-8 calcium, ACh EC20 PAM; 0% = ACh EC20, 100% = ACh EC100 | activation, % at 3 µM | 360,000 compounds, 0.3% hits | AID 624038;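 active = activation above the run cutoff, the mean activation of all test compounds plus 3 SD, cut at about 18% in these data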
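Measured by: Fluo-8 calcium fluorescence; material: human M5 receptor in CHO-K1 cells; schedule: Post-acetylcholine fluorescence recording 140 s; benchmarks: low control EC20 acetylcholine (0%), high control EC100 acetylcholine (100%); read-out: Max/basal fluorescence ratio as % of EC20–EC100 ACh window; compound: single dose, 3 µM nominal final test concentration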
CHRM4 antagonist: blocks acetylcholine activation of human M4 receptor. P08173. CHO-hM4 cells, ACh EC80, Fluo-8 calcium fluorescence. inhibition, % at 3 µM. 360,000 compounds, 0.73% hits;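 active = inhibition above its plate's cutoff, the mean inhibition of sample wells plus 3 SD, cut at about 27% in these data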;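 also: 0% = acetylcholine EC80 with DMSO and 100% = DMSO without agonist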
Numbers without * were called inactive; ! = a repeat was not active.

SMILES	CHRM4 PAM	M4 ag	M5 ag	CHRM5 antagonist	CHRM5 PAM	CHRM4 antagonist
CCn1c(C)c(C(C)=O)c(N2CCCC2)nc1=S	-27	0	-8	0	1	37*
CCOc1cc(C(=O)N(C)CC(=O)Nc2cccc(F)c2)ccc1OCC(=O)N1CCCCC1	3	2	1	7	0	-11
Cc1cccc(NC(=O)CSCc2nc3c(nnn3Cc3ccc(F)cc3)c(=O)[nH]2)c1C	0	1	0	6	3	-1
CN1CCN(Cc2cccc(Oc3ccc(Cl)cc3)c2)CC1	-17	6	-6	35*	-16	14
COc1ccc(CN2C[C@@H](CO)O[C@@H](n3cnc4c(N5CCCC5)ncnc43)C2)cc1	17*	2	-2	4	-3	-23
COc1ccc(NC(=O)CSc2nc(O)cc(=O)n2-c2ccccc2)cc1	12	1	0	-15	16	-9
NC(=O)C[N+]1(CC#CC(O)(c2ccccc2)c2ccccc2)CCCC1	-18	0	-10	34*	-20	33*
CCOC(=O)C1CCCN(S(=O)(=O)CCNC(=O)c2ccccc2)C1 (stereo not given)	17	2	1	0	0	-7
CC(=O)c1sc(Nc2ccc(Oc3ccccc3)cc2)nc1C	-15	7	-5	19	-20	34*
Cc1c(Cl)cccc1NC(=S)NCC1COc2ccccc2O1 (stereo not given)	-14	14	-1	39*	-20	4
CCCCN1C(=O)C(=O)N(CC(=O)c2ccc3c(c2)CCCC3)C1=O	0	2	-2	11	2	-3
COc1ccccc1OCc1ccc(C(=O)N2CCCCC2)o1	34*	16	1	22	22*	25
COC[C@H]1CCCN1[C@H]1CS(=O)(=O)N[C@@H]1COCc1ccccc1	-1	2	2	-3	3	-10
O=C(OCCCN1CCCC1)C1(c2ccccc2)CCCC1	-31	2	-14	39*	-24	63*
CCN(CC)S(=O)(=O)c1ccc(N2CCN(c3ccccc3OC)CC2)c(N)c1	-15	18	7	30*	-16	20
COC(=O)c1cc2c(ccn2-c2ccc(F)cc2)n1C(C)C	9	-2	-2	-1	34*	-13
CCNC(=O)C1(C)CCCN(Cc2ccc3ccccc3c2Br)C1 (stereo not given)	-12	1	-3	8	-4	35*
COCC1CCCN(Cc2nc(C(c3ccccc3)c3ccccc3)no2)C1 (stereo not given)	-4	-1	-9	1	1	-11
CCOC(=O)C1CCN(C2CCN(Cc3nc(-c4ccccc4)no3)CC2)CC1	-11	4	-5	9	-7	0
CCCCSCCCNC(=S)Nc1ccccc1C	-4	1	-2	3	9	6
CCCc1nn(-c2cc(Cl)ccc2OC)c2c1C(=O)CC(C)(C)C2	-2	-3	-5	-1	1	4
CCC(C)(C)NC(=O)C(c1ccco1)N(C(=O)CNC(=O)c1cccs1)c1cccnc1 (stereo not given)	4	6	-1	29*	29*	-12
CCCCNc1c(-c2ccc(SC(C)CC)c(OC)c2)nc2ccc(C)cn12 (stereo not given)	-12	16	-5	37*	-36	55*
CCN(CC)CCC#CC(O)(c1ccccc1)C1CCCCC1 (stereo not given)	-25	3	-10	98*	-17	94*
Cc1ccc(S(=O)(=O)N2CCN(C(=O)Cn3nc(C)c([N+](=O)[O-])c3C)CC2)c(C)c1	3	5	-6	-10	-4	-21
SMILES	CHRM4 PAM	M4 ag	M5 ag	CHRM5 antagonist	CHRM5 PAM	CHRM4 antagonist
CCCNC(=O)C1(C)CCCN(CCC(=O)c2ccccc2)C1 (stereo not given)	4	1	-1	3	1	-13
Cc1csc2ncnc(N3CCN(S(=O)(=O)c4cccc(C(F)(F)F)c4)CC3)c12	-13	14	1	44*	-18	26
CN(C)CCC(c1ccccc1)c1ccccn1 (stereo not given)	-9	1	-1	15	-17	14
Cc1ccc(C(=O)c2coc3c2C(=O)C(=O)c2ccccc2-3)cc1	2	4	-4	36*	-15	-4
O=C(CC(C(=O)O)c1cccc(Br)c1)c1ccc(Cl)cc1 (stereo not given)	-1	0	-4	10	1	-10
CSc1sc(C(=O)Nc2ccc(F)cc2F)c2c1C=CCC2	-5	-2	1	-5	6	-5
O=C(/C=C/c1ccccc1Cl)N1CCOCC1	2	2	1	5	-2	-5
FC(F)(F)c1nc2ccccc2[nH]1	15*	0	0	11	4	10
CCCCCN1C(=O)Cn2c(nc3ccccc3c2=O)C1C (stereo not given)	10	2	4	-19	18*	-13
Cc1cccc(NC(=O)CN(C)C(=O)c2ccc3ccccc3n2)c1C	1	3	-2	-4	1	-5
COc1ccc(NC(=O)c2oc3ccc(S(=O)(=O)N4CCC5(CC4)OCCO5)cc3c2C)cc1	-10	32*	12	19	-24	26
CCCCNC(=S)NC(C)(C)CO	-1	0	-2	2	1	5
O=[N+]([O-])c1cc2cccnc2c2ncccc12	12*	1	2	-3	0	-9
O=C(Nc1ccc(F)cc1)c1cc2cc(Cl)ccc2[nH]1	-1	10	2	31*	-14	-6
COc1c(/C=N/Nc2ccc(C(=O)O)cc2)c(CCN(C)C(C)=O)cc2c1OCO2	4	1	2	11	-4	-5
Nc1nnn(CC(=O)N/N=C/c2cccc3ccccc23)n1	3	1	9	24	18*	5
Cn1c(NCCc2ccncc2)nc2cc(-c3cccc(C(F)(F)F)c3)sc2c1=O	5	2	-1	-5	-2	-20
